Our source for the MIC and solubility values is ChEMBL document CHEMBL4145497, “Discovery of 2-aminothiazolyl berberine derivatives as effectively antibacterial agents toward clinically drug-resistant Gram-negative Acinetobacter baumanii” (Eur J Med Chem, 2018).

The subject of data set [1] is Bacillus subtilis. Put plainly: Antibacterial activity against Bacillus subtilis ATCC 21216 after 18 to 24 hrs by CLSI two fold serial dilution method. In kind it is functional.
For data set [2], the system named is Escherichia coli. Briefly: Antibacterial activity against Escherichia coli DH52 after 18 to 24 hrs by CLSI two fold serial dilution method. In kind it is functional.
Data set [3] relates to Pichia norvegensis. Briefly: Antifungal activity against Candida mycoderma ATCC 96918 by CLSI two fold serial dilution method. In kind it is functional.
Data set [4] concerns Saccharomyces cerevisiae. Briefly: Antifungal activity against Saccharomyces cerevisiae ATCC 9763 by CLSI two fold serial dilution method. In kind it is functional.
Data set [5] deals with Candida parapsilosis. Put plainly: Antifungal activity against Candida parapsilosis ATCC 22019 by CLSI two fold serial dilution method. In kind it is functional. The note with it: Lodderomyces parapsilosis.
The subject of data set [6] is Cyberlindnera jadinii. Briefly: Antifungal activity against Candida utilis ATCC 9950 by CLSI two fold serial dilution method. In kind it is functional. The note with it: Williopsis jadinii.
Data set [7] has as its system Pseudomonas aeruginosa. Put plainly: Antibacterial activity against Pseudomonas aeruginosa ATCC 27853 after 18 to 24 hrs by CLSI two fold serial dilution method. In kind it is functional.
For data set [8], the system named is Candida albicans. Put plainly: Antifungal activity against Candida albicans ATCC 76615 by CLSI two fold serial dilution method. In kind it is functional.
A short description of data set [9]: Aqueous solubility of the compound in phosphate buffer at pH 7.4 after 3 hrs by UV detection assay. In kind it is physicochemical. The method, boiled down: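 Water solubility measured at physiological pH, with berberine as the control.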
The subject of data set [10] is Staphylococcus aureus. Briefly: Antibacterial activity against Staphylococcus aureus ATCC 25923 after 18 to 24 hrs by CLSI two fold serial dilution method. In kind it is functional.
The subject of data set [11] is Aspergillus flavus. Put plainly: Antifungal activity against Aspergillus flavus ATCC 204304 by CLSI two fold serial dilution method. In kind it is functional.
Data set [12] deals with Micrococcus luteus. Briefly: Antibacterial activity against Micrococcus luteus ATCC 4698 after 18 to 24 hrs by CLSI two fold serial dilution method. In kind it is functional.

In brackets after ≈: the same amount, converted by molar mass.

The term MIC denotes the least concentration at which growth counts as inhibited. Read a low MIC as a more susceptible organism. In general, solubility refers to the dissolved amount per volume that the medium holds. A higher solubility goes with much dissolved substance. Regarding `COc1cc(/C=N/Nc2nccs2)c2c(c1OCc1cccc(Cl)c1)CN1CCc3cc4c(cc3C1C2)OCO4` (centres undefined), the MIC was 110 µM (≈ 63.3 µg/mL) in data set [1]; 890 µM (≈ 512 µg/mL) in [2]; 220 µM (≈ 127 µg/mL) in data set [3]; 890 µM (≈ 512 µg/mL) in data set [4]; 60 µM (≈ 34.5 µg/mL) in data set [5]; 450 µM (≈ 259 µg/mL) in data set [6]. For the same compound, the minimum inhibitory concentration (MIC) came to 220 µM (≈ 127 µg/mL) in data set [7]; 450 µM (≈ 259 µg/mL) in data set [8]; 220 µM (≈ 127 µg/mL) in data set [10]; 450 µM (≈ 259 µg/mL) in [11]; 220 µM (≈ 127 µg/mL) in data set [12]. Further, the solubility at 3 h in [9] lay within 374 to 3190 µg/mL (≈ 0.65 to 5.55 mM).

For `COc1cc(/C=N/Nc2nccs2)c2c(c1OCCO)CN1CCc3cc4c(cc3C1C2)OCO4` (centres undefined), the MIC in data set [1] amounted to 260 µM (≈ 129 µg/mL); in data set [2], 130 µM (≈ 64.3 µg/mL); in data set [3], 520 µM (≈ 257 µg/mL); in [4], 520 µM (≈ 257 µg/mL); in data set [5], 30 µM (≈ 14.8 µg/mL); in data set [6], 520 µM (≈ 257 µg/mL). The MIC in data set [7] came out at 130 µM (≈ 64.3 µg/mL); in [8] it was 260 µM (≈ 129 µg/mL); in [10], 130 µM (≈ 64.3 µg/mL); in data set [11] it was 1040 µM (≈ 514 µg/mL); in [12], 260 µM (≈ 129 µg/mL). For the same compound, in data set [9], the solubility at 3 h was 7020 to 10200 µg/mL (≈ 14.2 to 20.6 mM).

Take `CCCCOc1c(OC)cc(/C=N/Nc2nccs2)c2c1CN1CCc3cc4c(cc3C1C2)OCO4` (centres undefined): the MIC was 250 µM (≈ 127 µg/mL) in data set [1]; 60 µM (≈ 30.4 µg/mL) in [2]; 250 µM (≈ 127 µg/mL) in data set [3]; 510 µM (≈ 258 µg/mL) in data set [4]; 8 µM (≈ 4.05 µg/mL) in data set [5]; 250 µM (≈ 127 µg/mL) in [6]. The MIC in data set [7] worked out at 250 µM (≈ 127 µg/mL); in data set [8], 250 µM (≈ 127 µg/mL); in [10] it was 60 µM (≈ 30.4 µg/mL); in data set [11], 510 µM (≈ 258 µg/mL); in data set [12], 250 µM (≈ 127 µg/mL). The compound further registered a solubility at 3 h in data set [9] of 7020 to 10200 µg/mL (≈ 13.9 to 20.1 mM).

In the case of `COc1cc(/C=N/Nc2nccs2)c2c(c1O)CN1CCc3cc4c(cc3C1C2)OCO4` (centres undefined), the MIC stood at 140 µM (≈ 63.1 µg/mL) in [1]; 280 µM (≈ 126 µg/mL) in data set [2]; 140 µM (≈ 63.1 µg/mL) in data set [3]; 570 µM (≈ 257 µg/mL) in [4]; 40 µM (≈ 18 µg/mL) in data set [5]; 280 µM (≈ 126 µg/mL) in [6]. Moreover, the minimum inhibitory concentration (MIC) was 140 µM (≈ 63.1 µg/mL) in data set [7]; 140 µM (≈ 63.1 µg/mL) in data set [8]; 140 µM (≈ 63.1 µg/mL) in data set [10]; 280 µM (≈ 126 µg/mL) in data set [11]; 70 µM (≈ 31.5 µg/mL) in data set [12]. In [9], this compound had a solubility at 3 h of 1660 µg/mL (≈ 3.68 mM).

`COc1cc(/C=N/Nc2nccs2)c2c(c1OCc1ccccc1F)CN1CCc3cc4c(cc3C1C2)OCO4` (centres undefined): the MIC in data set [1] was 460 µM (≈ 257 µg/mL); in [2], 230 µM (≈ 128 µg/mL); in data set [3], 460 µM (≈ 257 µg/mL); in [4], 920 µM (≈ 514 µg/mL); in data set [5], 230 µM (≈ 128 µg/mL); in [6], 460 µM (≈ 257 µg/mL). Besides, the MIC in data set [7] is 460 µM (≈ 257 µg/mL); in data set [8] it was 230 µM (≈ 128 µg/mL); in data set [10], 60 µM (≈ 33.5 µg/mL); in [11] it was 920 µM (≈ 514 µg/mL); in data set [12], 230 µM (≈ 128 µg/mL). The solubility at 3 h in [9] lay within 374 to 3190 µg/mL (≈ 0.669 to 5.71 mM).

As to `COc1cc(/C=N/Nc2nccs2)c2c(c1OCc1ccc([N+](=O)[O-])cc1)CN1CCc3cc4c(cc3C1C2)OCO4` (centres undefined), the MIC came out at 110 µM (≈ 64.4 µg/mL) in data set [1]; 440 µM (≈ 258 µg/mL) in data set [2]; 220 µM (≈ 129 µg/mL) in data set [3]; 440 µM (≈ 258 µg/mL) in data set [4]; 7 µM (≈ 4.1 µg/mL) in data set [5]; 440 µM (≈ 258 µg/mL) in [6]. Further, the MIC in [7] is 50 µM (≈ 29.3 µg/mL); in [8] it was 220 µM (≈ 129 µg/mL); in data set [10] it was 110 µM (≈ 64.4 µg/mL); in [11] it was 870 µM (≈ 510 µg/mL); in data set [12] it was 220 µM (≈ 129 µg/mL). This compound also registered a solubility at 3 h in data set [9] of 374 to 3190 µg/mL (≈ 0.639 to 5.45 mM).

Turning to `CCCCCCCCCCOc1c(OC)cc(/C=N/Nc2nccs2)c2c1CN1CCc3cc4c(cc3C1C2)OCO4` (centres undefined), the MIC worked out at 220 µM (≈ 130 µg/mL) in [1]; 220 µM (≈ 130 µg/mL) in [2]; 430 µM (≈ 254 µg/mL) in [3]; 430 µM (≈ 254 µg/mL) in data set [4]; 220 µM (≈ 130 µg/mL) in data set [5]; 220 µM (≈ 130 µg/mL) in [6]. For the same compound, the MIC in data set [7] stood at 220 µM (≈ 130 µg/mL); in data set [8], 220 µM (≈ 130 µg/mL); in [10] it was 110 µM (≈ 65 µg/mL); in [11], 430 µM (≈ 254 µg/mL); in data set [12], 220 µM (≈ 130 µg/mL). The compound further displayed a solubility at 3 h in [9] of 61 µg/mL (≈ 0.103 mM).
